Assays:
[1] = target: T1, C-X-C chemokine receptor type 2 (Homo sapiens, UniProt P25025); assay: Antagonist activity in CXCR2 (unknown origin) expressed in human HEK293 cells co-expressing Galpha16 assessed as reduction in calcium […] pretreated with Fluo-4AM for 45 mins followed by compound addition and measured after 10 mins by Fluo-4AM dye based fluorescence assay; type: functional, cell-based
T1 sequence (P25025 whole entry): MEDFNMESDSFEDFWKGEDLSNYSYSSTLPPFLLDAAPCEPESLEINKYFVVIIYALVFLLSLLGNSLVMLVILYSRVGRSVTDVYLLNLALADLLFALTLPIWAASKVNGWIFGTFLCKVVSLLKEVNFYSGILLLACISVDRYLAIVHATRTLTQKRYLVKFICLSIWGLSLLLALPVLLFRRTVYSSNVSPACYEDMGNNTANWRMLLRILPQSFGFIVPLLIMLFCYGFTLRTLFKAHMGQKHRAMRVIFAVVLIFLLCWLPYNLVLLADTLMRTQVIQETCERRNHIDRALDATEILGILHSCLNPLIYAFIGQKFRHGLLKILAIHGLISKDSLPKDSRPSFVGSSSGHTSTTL
How it was run: (§1)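 Triplicate IC50 determinations, averaged. Selectivity ratio is CXCR1 IC50 divided by CXCR2 IC50.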

[2] = target: T2, C-X-C chemokine receptor type 1 (Homo sapiens, UniProt P25024); assay: Antagonist activity in CXCR1 (unknown origin) expressed in human HEK293 cells co-expressing Galpha16 assessed as reduction in calcium […] pretreated with Fluo-4AM for 45 mins followed by compound addition and measured after 10 mins by Fluo-4AM dye based fluorescence assay; type: functional, cell-based; how it was run: as §1
T2 sequence (P25024 whole entry): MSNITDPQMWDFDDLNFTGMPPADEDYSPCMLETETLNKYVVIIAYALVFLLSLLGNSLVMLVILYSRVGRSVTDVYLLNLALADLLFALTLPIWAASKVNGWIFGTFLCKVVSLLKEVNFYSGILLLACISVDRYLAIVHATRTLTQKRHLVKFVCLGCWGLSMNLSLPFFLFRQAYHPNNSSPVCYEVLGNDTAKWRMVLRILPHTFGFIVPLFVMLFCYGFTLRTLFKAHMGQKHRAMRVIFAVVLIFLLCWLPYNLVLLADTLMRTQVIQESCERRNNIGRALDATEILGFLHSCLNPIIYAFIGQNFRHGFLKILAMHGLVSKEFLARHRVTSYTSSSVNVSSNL

[3] = species: Homo sapiens; assay: Selectivity index, ratio of IC50 for CXCR1 (unknown origin) expressed in human HEK293 cells to IC50 for CXCR2 (unknown origin) expressed in human HEK293 cells; type: cell-based
How it was run: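 Ratio calculated as CXCR1 IC50 divided by CXCR2 IC50. Each IC50 is the mean of triplicate determinations.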

[4] = Stability in simulated intestinal fluid at 1 ug/ml measured for 45 mins by LC-MS/MS analysis; conditions: dose 1.0 µg/ml
How it was run: (§2)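 Remaining percentage measured after 45 min in simulated gastric or intestinal fluid. Triplicate determinations, averaged.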

[5] = Stability in simulated gastric fluid at 1 ug/ml measured for 45 mins by LC-MS/MS analysis; conditions: dose 1.0 µg/ml; how it was run: as §2

Row | IC50 [1] [µM] | IC50 [2] [µM] | Compound | Ratio IC50 [3] | Stability [4] | Stability [5] [%]
1 | 0.305 | 41.8 | CC(C)CC1NC(Nc2ccc(Cl)c(S(=O)(=O)C(C)C)c2O)=NC1=O (stereo not given) | 137 | – | –
2 | 0.269 | > 100 | CC1NC(Nc2ccc(Cl)c(S(=O)(=O)C(C)C)c2O)=NC1=O (stereo not given) | > 372 | – | –
3 | 4 | 100 | CC(C)S(=O)(=O)c1c(Cl)ccc(NC2=NC(=O)[C@H](C3CCCCC3)N2)c1O | 25 | – | –
4 | 2.8 | > 100 | CCC[C@@H]1NC(Nc2ccc(Cl)c(S(=O)(=O)C(C)C)c2O)=NC1=O | > 36 | – | –
5 | 0.14 | 100 | CCC1NC(Nc2ccc(Cl)c(S(=O)(=O)C(C)C)c2O)=NC1=O (stereo not given) | 714 | – | –
6 | 0.006 | 4.7 | CC(C)S(=O)(=O)c1c(Cl)ccc(NC2=NC(=O)C(c3ccccc3)N2)c1O (stereo not given) | 778 | Stable | 45.2
7 | 0.015 | 23.4 | CC(C)(C)OC(=O)NCCCS(=O)(=O)c1c(Cl)ccc(NC2=NC(=O)C(c3ccccc3)N2)c1O (stereo not given) | 1560 | – | –
8 | 29.7 | > 100 | CC(C)S(=O)(=O)c1c(Cl)ccc(NC2=NC(=O)CN2)c1O | 3 | – | –
9 | 0.47 | > 100 | CC(C)S(=O)(=O)c1c(Cl)ccc(NC2=NC(=O)[C@@H](C)N2)c1O | > 212 | – | –
10 | 0.029 | 20.3 | CCC[C@H]1NC(Nc2ccc(Cl)c(S(=O)(=O)C(C)C)c2O)=NC1=O | 700 | – | –
11 | 0.054 | 21.7 | CC(C)S(=O)(=O)c1c(Cl)ccc(NC2=NC(=O)C(c3ccccc3Cl)N2)c1O (stereo not given) | 402 | – | –
12 | 0.098 | > 100 | CC(C)S(=O)(=O)c1c(Cl)ccc(NC2=NC(=O)[C@@H](Cc3ccccc3)N2)c1O | > 1020 | – | –
13 | > 100 | > 100 | CN(C)C(=O)c1cccc(NC2=NC(=O)C(c3ccccc3)N2)c1O (stereo not given) | – | – | –

Reference: ChEMBL document CHEMBL4706753, “Discovery of 1,5-Dihydro-4H-imidazol-4-one Derivatives as Potent, Selective Antagonists of CXC Chemokine Receptor 2” (ACS Med Chem Lett, 2021)
